Columns and labels:
[1] = Binding affinity towards Opioid receptor delta 1 from guinea pig brain using [3H]naltrindole as radioligand
Mu-type opioid receptor [2] = biological target: Mu-type opioid receptor (Cavia porcellus, UniProt P97266); test: Binding affinity towards Opioid receptor mu 1 from guinea pig brain using [3H]DAMGO as radioligand
[3] = biological target: Kappa-type opioid receptor (Cavia porcellus) (UniProt P41144); test: Ratio of binding affinity of Opioid receptor kappa 1 to Opioid receptor mu 1 to Opioid receptor delta 1; kappa:mu:delta = 9:1:1
Sequence of Kappa-type opioid receptor (Cavia porcellus) (P41144 whole entry): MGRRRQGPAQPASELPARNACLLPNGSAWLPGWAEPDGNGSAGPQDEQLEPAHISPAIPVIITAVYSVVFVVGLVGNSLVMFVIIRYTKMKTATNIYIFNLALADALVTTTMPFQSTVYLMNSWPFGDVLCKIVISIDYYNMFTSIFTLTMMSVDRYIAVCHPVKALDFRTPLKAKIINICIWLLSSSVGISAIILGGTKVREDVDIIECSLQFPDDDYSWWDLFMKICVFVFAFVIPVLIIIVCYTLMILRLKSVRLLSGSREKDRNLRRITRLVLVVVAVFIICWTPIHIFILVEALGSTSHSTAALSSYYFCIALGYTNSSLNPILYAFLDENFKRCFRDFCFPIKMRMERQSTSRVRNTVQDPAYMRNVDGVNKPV

[4] = biological target: Kappa-type opioid receptor (Cavia porcellus, UniProt P41144); test: Binding affinity towards Opioid receptor kappa 1 from guinea pig brain using [3H]U-69593 as radioligand
Sequence of Kappa-type opioid receptor (Cavia porcellus, UniProt P41144) (P41144 whole entry): as above
Procedure, shortened: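 Uses 1 nM [3H]U69,593 with guinea pig brain membrane protein (500 µg), 12 concentrations, 50 mM Tris-HCl pH 7.5, 60 min at 25 °C. Nonspecific binding with 10 µM naloxone. Filters pre-soaked in 0.1% polyethylenimine; bound label counted.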

Mu-type opioid receptor [5] = biological target: T1, Mu-type opioid receptor (Homo sapiens, UniProt P35372); test: Incorporation of [35S]- GTPgammaS into CHO membranes expressing human Opioid receptor mu 1
T1 sequence (P35372 whole entry): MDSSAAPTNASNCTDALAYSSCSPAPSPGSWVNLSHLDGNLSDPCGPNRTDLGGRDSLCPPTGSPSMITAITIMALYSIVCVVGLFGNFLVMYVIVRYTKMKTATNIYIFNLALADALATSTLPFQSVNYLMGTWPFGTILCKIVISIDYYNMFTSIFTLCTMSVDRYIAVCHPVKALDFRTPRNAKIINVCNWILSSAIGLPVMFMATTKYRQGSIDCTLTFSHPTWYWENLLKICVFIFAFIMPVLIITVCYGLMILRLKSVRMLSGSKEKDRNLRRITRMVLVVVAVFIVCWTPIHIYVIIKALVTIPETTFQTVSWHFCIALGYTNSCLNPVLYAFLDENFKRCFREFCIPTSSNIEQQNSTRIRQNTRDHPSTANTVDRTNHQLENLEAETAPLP

[6] = biological target: Kappa-type opioid receptor (Cavia porcellus) (UniProt P41144); test: Ratio of binding affinity of Opioid receptor kappa 1 to Opioid receptor mu 1 to Opioid receptor delta 1; kappa:mu:delta = 29:18:1
[7] = biological target: T2, Kappa-type opioid receptor (Homo sapiens, UniProt P41145); test: (§1) Incorporation of [35S]GTP-gamma-S, into CHO membranes expressing human Opioid receptor kappa 1; type: functional
T2 sequence (P41145 whole entry): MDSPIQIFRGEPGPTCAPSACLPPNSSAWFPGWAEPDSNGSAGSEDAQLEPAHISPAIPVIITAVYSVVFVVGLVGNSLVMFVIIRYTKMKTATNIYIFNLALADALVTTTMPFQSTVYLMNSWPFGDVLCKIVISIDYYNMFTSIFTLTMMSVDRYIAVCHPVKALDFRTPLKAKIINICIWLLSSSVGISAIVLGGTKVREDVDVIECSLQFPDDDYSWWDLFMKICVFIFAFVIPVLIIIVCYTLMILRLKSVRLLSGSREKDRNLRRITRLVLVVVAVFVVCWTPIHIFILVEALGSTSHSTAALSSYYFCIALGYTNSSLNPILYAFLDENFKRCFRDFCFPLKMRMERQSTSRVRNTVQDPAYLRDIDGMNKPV

[8] = biological target: Kappa-type opioid receptor (Cavia porcellus) (UniProt P41144); test: Ratio of binding affinity of Opioid receptor kappa 1 to Opioid receptor mu 1 to Opioid receptor delta 1; kappa:mu:delta = 15:18:1
[9] = biological target: T2, Kappa-type opioid receptor; test: as §1; type: functional; remark: listed apart in the source
[10] = biological target: Kappa-type opioid receptor (Cavia porcellus) (UniProt P41144); test: Ratio of binding affinity of Opioid receptor kappa 1 to Opioid receptor mu 1 to Opioid receptor delta 1; kappa:mu:delta = 12:38:1
Mu-type opioid receptor [11] = biological target: T1, Mu-type opioid receptor; test: Incorporation of [35S]GTP-gamma-S, into CHO membranes expressing human Opioid receptor mu 1; type: functional
[12] = biological target: Kappa-type opioid receptor (Cavia porcellus) (UniProt P41144); test: Ratio of binding affinity of Opioid receptor kappa 1 to Opioid receptor mu 1 to Opioid receptor delta 1; kappa:mu:delta = 150:7:1
[13] = biological target: Kappa-type opioid receptor (Cavia porcellus) (UniProt P41144); test: Ratio of binding affinity of Opioid receptor kappa 1 to Opioid receptor mu 1 to Opioid receptor delta 1; kappa:mu:delta = 28:12:1

Sequence of Mu-type opioid receptor (Cavia porcellus, UniProt P97266) (P97266 whole entry): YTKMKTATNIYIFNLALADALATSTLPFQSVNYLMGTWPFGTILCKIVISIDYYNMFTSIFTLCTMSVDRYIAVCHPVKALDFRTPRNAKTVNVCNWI

Row | SMILES | Ki [1] | Ki (Mu-type opioid receptor [2]) | Ki [4] | other results
1 | C[C@H]1[C@H]2Cc3ccc(Nc4ccccc4)cc3[C@@]1(C)CCN2CC1CC1 (stereo in doubt; 10) | 9.4 nM | – | – | –
2 | C[C@H]1C2Cc3ccc(Nc4ccc(N(C)C)cc4)cc3[C@@]1(C)CCN2CC1CC1 | – | 70 nM | 8.8 nM | Ratio [3]: 9
3 | CC[C@@]12CCN(CC3CC3)C(C(=O)c3ccc(O)cc31)[C@@H]2C (single isomer, unassigned; (-)) [ETHYLKETOCYCLAZOCINE] | – | 0.73 nM | – | EC50 (Mu-type opioid receptor [5]): 5.5 nM
4 | COc1ccc(Nc2ccc3c(c2)[C@@]2(C)CCN(CC4CC4)C(C3)[C@@H]2C)cc1 | – | 0.47 nM | 0.29 nM | Ratio [6]: 29
5 | C[C@H]1[C@H]2Cc3ccc(O)cc3[C@]1(C)CCN2CC1CC1 (stereo in doubt) [CYCLAZOCINE] | – | – | – | EC50 [7]: 1.6 nM
6 | CCNc1ccc2c(c1)[C@@]1(C)CCN(CC3CC3)C(C2)[C@@H]1C | 19 nM | – | – | –
7 | C[C@H]1C2Cc3ccc(NCCc4ccccc4)cc3[C@@]1(C)CCN2CC1CC1 | 160 nM | – | – | Ratio [8]: 15
8 | C[C@H]1C2Cc3ccc(NCc4ccccc4)cc3[C@@]1(C)CCN2CC1CC1 (single isomer, unassigned; (-)) | 54 nM | – | – | –
9 | CNc1ccc2c(c1)[C@@]1(C)CCN(CC3CC3)C(C2)[C@@H]1C | 470 nM | – | – | –
10 | COc1ccc(CNc2ccc3c(c2)[C@@]2(C)CCN(CC4CC4)C(C3)[C@@H]2C)cc1 | – | 7.8 nM | 71 nM | –
11 | C[C@H]1C2Cc3ccc(Nc4ccccn4)cc3[C@@]1(C)CCN2CC1CC1 | – | 4.2 nM | 9.2 nM | –
12 | C[C@H]1C2Cc3ccc(Nc4cccnc4)cc3[C@@]1(C)CCN2CC1CC1 | – | 0.64 nM | 0.5 nM | Emax [9]: 90%; EC50 [7]: 10 nM
13 | C[C@H]1C2Cc3ccc(NCc4ccccc4)cc3[C@@]1(C)CCN2CC1CC1 (stereo in doubt; 25) | – | – | – | Ratio [10]: 12
14 | C[C@H]1[C@H]2Cc3ccc(Nc4ccccc4)cc3[C@@]1(C)CCN2CC1CC1 | – | – | – | Emax (Mu-type opioid receptor [11]): 50%; Emax [9]: 120%
15 | CC[C@@]12CCN(CC3CC3)C(C(=O)c3ccc(N)cc31)[C@@H]2C (stereo in doubt; 44) [listing 1 of 2 here] | – | – | – | Emax (Mu-type opioid receptor [11]): 60%; Emax [9]: 100%; Ratio [12]: 150
16 | CC[C@@]12CCN(CC3CC3)C(C(=O)c3ccc(N)cc31)[C@@H]2C (single isomer, unassigned; (-)) | – | 2.7 nM | 1.1 nM | EC50 (Mu-type opioid receptor [5]): 92 nM; EC50 [7]: 2.8 nM
17 | C[C@H]1C2Cc3ccc(N4CCCC4)cc3[C@@]1(C)CCN2CC1CC1 | 1800 nM | – | – | –
18 | C[C@H]1[C@H]2Cc3ccc(Nc4ccccc4)cc3[C@@]1(C)CCN2C[C@@H]1CCCO1 | – | 2.8 nM | 2 nM | –
19 | C[C@@H]1[C@@H]2Cc3ccc(N)cc3[C@]1(C)CCN2CC1CC1 | – | 780 nM | 506 nM | –
20 | C[C@H]1C2C(=O)c3ccc(O)cc3[C@@]1(C)CCN2CC1CC1 | – | – | 1 nM | EC50 (Mu-type opioid receptor [5]): 21 nM; Emax (Mu-type opioid receptor [11]): 40%; Emax [9]: 80%; EC50 [7]: 3.3 nM
21 | CC[C@@]12CCN(CC3CC3)C(C(=O)c3ccc(O)cc31)[C@@H]2C (single isomer, unassigned; (+)) [ETHYLKETOCYCLAZOCINE] | – | 320 nM | – | –
22 | C[C@H]1[C@H]2Cc3ccc(N)cc3[C@@]1(C)CCN2CC1CC1 | 12 nM | – | – | Emax [9]: 80%; EC50 [7]: 20 nM
23 | CC(C)Nc1ccc2c(c1)[C@@]1(C)CCN(CC3CC3)C(C2)[C@@H]1C | 460 nM | – | – | –
24 | C[C@H]1[C@H]2Cc3ccc(O)cc3[C@]1(C)CCN2CC1CC1 (stereo in doubt; (-)2) | – | – | – | Emax (Mu-type opioid receptor [11]): 50%; Emax [9]: 100%
25 | CC[C@@]12CCN(CC3CC3)C(C(=O)c3ccc(N)cc31)[C@@H]2C (stereo in doubt; 44) [listing 2 of 2 here] | – | 7.3 nM | 0.34 nM | EC50 (Mu-type opioid receptor [5]): 62 nM; EC50 [7]: 4.4 nM
26 | C[C@H]1C2Cc3ccc(N(C)C)cc3[C@@]1(C)CCN2CC1CC1 (stereo in doubt; 30) | 1500 nM | – | – | –
27 | C[C@H]1C2Cc3ccc(N4CCN(C)CC4)cc3[C@@]1(C)CCN2CC1CC1 | 250 nM | – | – | Ratio [13]: 28
28 | CC[C@@]12CCN(CC3CC3)C(C(=O)c3ccc(Nc4ccccc4)cc31)[C@@H]2C | – | 10 nM | 2.2 nM | EC50 (Mu-type opioid receptor [5]): 22 nM; Emax (Mu-type opioid receptor [11]): 70%; Emax [9]: 110%; EC50 [7]: 5.9 nM

From ChEMBL document CHEMBL1145777 (J Med Chem, 2003)
